ChEMBL document CHEMBL1255234, “daptomycin activity against Staphylococcus aureus following vancomycin exposure in an in vitro pharmacodynamic model with simulated endocardial vegetations” (Antimicrob Agents Chemother, 2008)
Converted amounts (≈) assume the structure as drawn.

What was measured:
Staphylococcus aureus [1] = test: Cmax in methicillin-resistant Staphylococcus aureus WB2 at 6 mg/kg administered daily for 4 days pretreated with 1 g vancomycin administered every 12 hrs for 4 days in in vitro pharmacokinetic-pharmacodynamic model with simulated endocardial vegetations; assay type: ADME, organism-based; design: dose 6 mg/kg; conditions: in vivo, 96 h
Summary of the method: (§1)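 Duplicate samples taken from the model injection port over 0–192 h and stored at −70°C. Daptomycin assayed by Micrococcus luteus ATCC 9341 disk microbioassay (standards 2.5–150 mg/liter; detection limit 2.5 mg/liter). Vancomycin assayed by fluorescence polarization immunoassay (detection limit 2 mg/liter). Cmax and half-life derived by the trapezoidal method.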

Staphylococcus aureus [2] = test: Cmax in methicillin-susceptible Staphylococcus aureus 616 at 10 mg/kg administered daily for 4 days pretreated with 1 g vancomycin administered every 12 hrs for 4 days in in vitro pharmacokinetic-pharmacodynamic model with simulated endocardial vegetations; assay type: ADME, organism-based; design: dose 10 mg/kg; conditions: in vivo, 96 h; summary of the method: as §1
Staphylococcus aureus [3] = test: Antimicrobial activity against methicillin-susceptible Staphylococcus aureus 616 at 6 mg/kg administered daily for 4 days in in vitro pharmacokinetic-pharmacodynamic model with simulated endocardial vegetations; assay type: functional
Summary of the method: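 SEVs (clot of cryoprecipitate, platelets and organism) were suspended in a 250-ml, 37°C model with bolus dosing and pump clearance simulating half-lives. Daptomycin was given every 24 h (Cmax 98.6, Cmin 6.2 mg/liter) after 4 days of vancomycin 1 g q12h or no treatment. SEVs were sampled to 192 h, homogenized and plated (35°C, 24 h) for CFU/g; T99.9 was derived. Runs were done in duplicate.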

Staphylococcus aureus [4] = test: Cmax in methicillin-susceptible Staphylococcus aureus 616 at 6 mg/kg administered daily for 4 days pretreated with 1 g vancomycin administered every 12 hrs for 4 days in in vitro pharmacokinetic-pharmacodynamic model with simulated endocardial vegetations; assay type: ADME, organism-based; design: dose 6 mg/kg; conditions: in vivo, 96 h; summary of the method: as §1
Staphylococcus aureus [5] = test: Cmax in methicillin-resistant Staphylococcus aureus 36132 at 6 mg/kg administered daily for 4 days pretreated with 1 g vancomycin administered every 12 hrs for 4 days in in vitro pharmacokinetic-pharmacodynamic model with simulated endocardial vegetations; assay type: ADME, organism-based; design: dose 6 mg/kg; conditions: in vivo, 96 h; summary of the method: as §1
Staphylococcus aureus [6] = test: Antimicrobial activity against methicillin-susceptible Staphylococcus aureus 616 at 6 mg/kg administered daily for 4 days pretreated with 1 g vancomycin administered every 12 hrs for 4 days in in vitro pharmacokinetic-pharmacodynamic model with simulated endocardial vegetations; assay type: functional
Summary of the method: (§2)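 S. aureus SEVs (≈10^9 CFU/g inoculum in human cryoprecipitate plus platelets) suspended in a 250-ml one-compartment model at 37°C. Fresh medium pumped to simulate drug half-lives; drug given as boluses over 8 days; duplicate models. Two SEVs removed per model at each time point (0–192 h), homogenized, plated on TSA 35°C 24 h. Log10 CFU/g reduction read from time-kill curves; detection limit 2.0 log10 CFU/g.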

Staphylococcus aureus [7] = test: Antimicrobial activity against methicillin-susceptible Staphylococcus aureus 616 at 6 mg/kg administered daily for 8 days in in vitro pharmacokinetic-pharmacodynamic model with simulated endocardial vegetations; assay type: functional; summary of the method: as §2
Staphylococcus aureus [8] = test: Cmax in methicillin-resistant Staphylococcus aureus 675 at 6 mg/kg administered daily for 4 days pretreated with 1 g vancomycin administered every 12 hrs for 4 days in in vitro pharmacokinetic-pharmacodynamic model with simulated endocardial vegetations; assay type: ADME, organism-based; design: dose 6 mg/kg; conditions: in vivo, 96 h; summary of the method: as §1
Staphylococcus aureus [9] = test: Half life in methicillin-resistant Staphylococcus aureus WB1 at 6 mg/kg administered daily for 4 days pretreated with 1 g vancomycin administered every 12 hrs for 4 days in in vitro pharmacokinetic-pharmacodynamic model with simulated endocardial vegetations; assay type: ADME, organism-based; design: dose 6 mg/kg; conditions: in vivo, 96 h; summary of the method: as §1
Staphylococcus aureus [10] = test: Half life in methicillin-susceptible Staphylococcus aureus 616 at 6 mg/kg administered daily for 4 days pretreated with 1 g vancomycin administered every 12 hrs for 4 days in in vitro pharmacokinetic-pharmacodynamic model with simulated endocardial vegetations; assay type: ADME, organism-based; design: dose 6 mg/kg; conditions: in vivo, 96 h; summary of the method: as §1
Staphylococcus aureus [11] = test: Cmax in methicillin-resistant Staphylococcus aureus WB1 at 6 mg/kg administered daily for 4 days pretreated with 1 g vancomycin administered every 12 hrs for 4 days in in vitro pharmacokinetic-pharmacodynamic model with simulated endocardial vegetations; assay type: ADME, organism-based; design: dose 6 mg/kg; conditions: in vivo, 96 h; summary of the method: as §1
Staphylococcus aureus [12] = test: Antimicrobial activity against methicillin-resistant Staphylococcus aureus WB1
Staphylococcus aureus [13] = test: Antimicrobial activity against methicillin-susceptible Staphylococcus aureus 616; assay type: functional
Summary of the method: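 MIC by broth microdilution in SMHB or by Etest, following CLSI guidelines. MBC defined as 99.9% killing of the starting inoculum, from 5 μl of the MIC well and all other growth-inhibited wells plated onto agar.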

Staphylococcus aureus [14] = test: Antimicrobial activity against methicillin-susceptible Staphylococcus aureus at 6 mg/kg administered daily for 4 days after 4 days of growth without antibiotic in in vitro pharmacokinetic-pharmacodynamic model with simulated endocardial vegetations
Staphylococcus aureus [15] = test: Half life in methicillin-resistant Staphylococcus aureus 36132 at 6 mg/kg administered daily for 4 days pretreated with 1 g vancomycin administered every 12 hrs for 4 days in in vitro pharmacokinetic-pharmacodynamic model with simulated endocardial vegetations; assay type: ADME, organism-based; design: dose 6 mg/kg; conditions: in vivo, 96 h; summary of the method: as §1
Staphylococcus aureus [16] = test: Half life in methicillin-resistant Staphylococcus aureus WB2 at 1 g administered every 12 hrs for 4 days in in vitro pharmacokinetic-pharmacodynamic model with simulated endocardial vegetations; assay type: ADME, organism-based; conditions: in vivo; summary of the method: as §1
Staphylococcus aureus [17] = test: Antimicrobial activity against methicillin-susceptible Staphylococcus aureus 616 at 6 mg/kg administered daily for 8 days pretreated with 1 g vancomycin administered every 12 hrs for 4 days in in vitro pharmacokinetic-pharmacodynamic model with simulated endocardial vegetations; assay type: functional; summary of the method: as §2
Staphylococcus aureus [18] = test: Half life in methicillin-resistant Staphylococcus aureus WB2 at 6 mg/kg administered daily for 4 days pretreated with 1 g vancomycin administered every 12 hrs for 4 days in in vitro pharmacokinetic-pharmacodynamic model with simulated endocardial vegetations; assay type: ADME, organism-based; design: dose 6 mg/kg; conditions: in vivo, 96 h; summary of the method: as §1
Staphylococcus aureus [19] = test: microbe, parasite or virus in culture; conditions: 675
Staphylococcus aureus [20] = test: Half life in methicillin-resistant Staphylococcus aureus 675 at 6 mg/kg administered daily for 4 days pretreated with 1 g vancomycin administered every 12 hrs for 4 days in in vitro pharmacokinetic-pharmacodynamic model with simulated endocardial vegetations; assay type: ADME, organism-based; design: dose 6 mg/kg; conditions: in vivo, 96 h; summary of the method: as §1
Staphylococcus aureus [21] = test: AUC(0-24 hrs)/MIC(broth) in methicillin-susceptible Staphylococcus aureus 616 at 1 g administered every 12 hrs for 4 days in in vitro pharmacokinetic-pharmacodynamic model with simulated endocardial vegetations; assay type: functional
Summary of the method: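 S. aureus simulated endocardial vegetations (fibrin/platelet clots, ~10^9 CFU/g) suspended in a 250-ml one-compartment model at 37°C, medium pumped to mimic half-life; vancomycin bolus every 12 h (target Cmax 30, Cmin 10 mg/liter) for 4 days. Duplicate runs. Drug levels by fluorescence polarization immunoassay; AUC0-24 by trapezoidal method, divided by broth microdilution MIC (CLSI).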

Staphylococcus aureus [22] = test: Half life in methicillin-susceptible Staphylococcus aureus 616 at 10 mg/kg administered daily for 4 days pretreated with 1 g vancomycin administered every 12 hrs for 4 days in in vitro pharmacokinetic-pharmacodynamic model with simulated endocardial vegetations; assay type: ADME, organism-based; design: dose 10 mg/kg; conditions: in vivo, 96 h; summary of the method: as §1
Staphylococcus aureus [23] = test: microbe, parasite or virus in culture; conditions: 36132
Staphylococcus aureus [24] = test: Antimicrobial activity against methicillin-resistant Staphylococcus aureus WB2
Staphylococcus aureus [25] = test: Half life in methicillin-resistant Staphylococcus aureus WB1 at 1 g administered every 12 hrs for 4 days in in vitro pharmacokinetic-pharmacodynamic model with simulated endocardial vegetations; assay type: ADME, organism-based; conditions: in vivo; summary of the method: as §1
Staphylococcus aureus [26] = test: Half life in methicillin-resistant Staphylococcus aureus 675 at 1 g administered every 12 hrs for 4 days in in vitro pharmacokinetic-pharmacodynamic model with simulated endocardial vegetations; assay type: ADME, organism-based; conditions: in vivo; summary of the method: as §1
Staphylococcus aureus [27] = test: Half life in methicillin-susceptible Staphylococcus aureus 616 at 1 g administered every 12 hrs for 4 days in in vitro pharmacokinetic-pharmacodynamic model with simulated endocardial vegetations; assay type: ADME, organism-based; conditions: in vivo; summary of the method: as §1
Staphylococcus aureus [28] = test: Cmax in methicillin-resistant Staphylococcus aureus 36132 at 1 g administered every 12 hrs for 4 days in in vitro pharmacokinetic-pharmacodynamic model with simulated endocardial vegetations; assay type: ADME, organism-based; design: dose 1 g; conditions: in vivo; summary of the method: as §1
Staphylococcus aureus [29] = test: Cmax in methicillin-susceptible Staphylococcus aureus 616 at 1 g administered every 12 hrs for 4 days in in vitro pharmacokinetic-pharmacodynamic model with simulated endocardial vegetations; assay type: ADME, organism-based; design: dose 1 g; conditions: in vivo; summary of the method: as §1
Staphylococcus aureus [30] = test: Cmax in methicillin-resistant Staphylococcus aureus 675 at 1 g administered every 12 hrs for 4 days in in vitro pharmacokinetic-pharmacodynamic model with simulated endocardial vegetations; assay type: ADME, organism-based; design: dose 1 g; conditions: in vivo; summary of the method: as §1
Staphylococcus aureus [31] = test: Cmax in methicillin-resistant Staphylococcus aureus WB1 at 1 g administered every 12 hrs for 4 days in in vitro pharmacokinetic-pharmacodynamic model with simulated endocardial vegetations; assay type: ADME, organism-based; design: dose 1 g; conditions: in vivo; summary of the method: as §1
Staphylococcus aureus [32] = test: Cmax in methicillin-resistant Staphylococcus aureus WB2 at 1 g administered every 12 hrs for 4 days in in vitro pharmacokinetic-pharmacodynamic model with simulated endocardial vegetations; assay type: ADME, organism-based; design: dose 1 g; conditions: in vivo; summary of the method: as §1
Staphylococcus aureus [33] = test: Half life in methicillin-resistant Staphylococcus aureus 36132 at 1 g administered every 12 hrs for 4 days in in vitro pharmacokinetic-pharmacodynamic model with simulated endocardial vegetations; assay type: ADME, organism-based; conditions: in vivo; summary of the method: as §1

SMILES: CCCCCCCCCC(=O)N[C@@H](Cc1c[nH]c2ccccc12)C(=O)N[C@H](CC(N)=O)C(=O)N[C@@H](CC(=O)O)C(=O)N[C@@H]1C(=O)NCC(=O)N[C@@H](CCCN)C(=O)N[C@@H](CC(=O)O)C(=O)N[C@H](C)C(=O)N[C@@H](CC(=O)O)C(=O)NCC(=O)N[C@H](CO)C(=O)N[C@@H]([C@H](C)CC(=O)O)C(=O)N[C@@H](CC(=O)c2ccccc2N)C(=O)O[C@@H]1C
- Cmax (Staphylococcus aureus [1]): 106.1 µg/mL
- Cmax (Staphylococcus aureus [2]): 160.2 µg/mL
- T99.9% (Staphylococcus aureus [3]): 10.9 h
- Cmax (Staphylococcus aureus [4]): 106.8 µg/mL
- Cmax (Staphylococcus aureus [5]): 109.3 µg/mL
- T99.9% (Staphylococcus aureus [6]): 9.46 h
- T99.9% (Staphylococcus aureus [7]): 4.8 h
- Cmax (Staphylococcus aureus [8]): 107.2 µg/mL
- t1/2 (Staphylococcus aureus [9]): 7.9 h
- t1/2 (Staphylococcus aureus [10]): 8.4 h
- Cmax (Staphylococcus aureus [11]): 98.3 µg/mL
- MIC (Staphylococcus aureus [12]): 0.25 µg/mL (≈ 0.154 µM)
- MIC (Staphylococcus aureus [13]): 0.125 µg/mL (≈ 0.0771 µM)
- T99.9% (Staphylococcus aureus [14]): 34.9 h
- t1/2 (Staphylococcus aureus [15]): 8.8 h
- t1/2 (Staphylococcus aureus [16]): 5.3 h
- T99.9% (Staphylococcus aureus [17]): 6.6 h
- t1/2 (Staphylococcus aureus [18]): 7.6 h
- MIC (Staphylococcus aureus [19]): 0.25 µg/mL (≈ 0.154 µM)
- t1/2 (Staphylococcus aureus [20]): 8 h
- RatioAUC/MIC (Staphylococcus aureus [21]): 536.4
- t1/2 (Staphylococcus aureus [22]): 9.3 h
- MIC (Staphylococcus aureus [23]): 0.25 µg/mL (≈ 0.154 µM)
- MIC (Staphylococcus aureus [24]): 0.25 µg/mL (≈ 0.154 µM)

SMILES: CN[C@H](CC(C)C)C(=O)N[C@H]1C(=O)N[C@@H](CC(N)=O)C(=O)N[C@H]2C(=O)N[C@H]3C(=O)N[C@H](C(=O)N[C@H](C(=O)O)c4cc(O)cc(O)c4-c4cc3ccc4O)[C@H](O)c3ccc(c(Cl)c3)Oc3cc2cc(c3O[C@@H]2O[C@H](CO)[C@@H](O)[C@H](O)[C@H]2O[C@H]2C[C@](C)(N)[C@H](O)[C@H](C)O2)Oc2ccc(cc2Cl)[C@H]1O [VANCOMYCIN]
- t1/2 (Staphylococcus aureus [25]): 6.6 h
- t1/2 (Staphylococcus aureus [26]): 7.2 h
- t1/2 (Staphylococcus aureus [27]): 7.4 h
- Cmax (Staphylococcus aureus [28]): 31.4 µg/mL
- Cmax (Staphylococcus aureus [29]): 31.7 µg/mL
- Cmax (Staphylococcus aureus [30]): 32.9 µg/mL
- t1/2 (Staphylococcus aureus [16]): 5.3 h
- Cmax (Staphylococcus aureus [31]): 32.8 µg/mL
- Cmax (Staphylococcus aureus [32]): 33.4 µg/mL
- t1/2 (Staphylococcus aureus [33]): 6.9 h
